{"source": "ChEMBL document CHEMBL4689842", "about": "“EUbOPEN Chemogenomics Library wave 1” (2021)", "tested_on": "U2OS", "assay": "Multiplex assay against U2OS", "type": "toxicity, cell-based", "settings": "human", "how_it_was_run": "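Four dyes were applied at seeding to live cells: Hoechst33342, BioTracker Green Microtubule Cytoskeleton Dye, MitoTracker Red and Annexin V Alexa Fluor 680. Imaging after compound addition used a CQ1 microscope at 37°C and 5% CO2. CellPathfinder machine-learning gating then sorted cells into Hoechst high-intensity objects or normal cells, normal cells into healthy, pyknosed or fragmented nuclei, and pyknosed cells into mitotic or apoptotic, with tubulin, mitochondrial-mass and membrane-permeability phenotypes given as per cents of healthy-nucleus cells.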", "key": {"[1]": {"settings": "12 h, 1 µM, compound concentration 1 uM, replicate 1"}, "[2]": {"settings": "12 h, 1 µM, compound concentration 1 uM, replicate 2"}, "[3]": {"settings": "12 h, 10 µM, compound concentration 10 uM, replicate 1"}, "[4]": {"settings": "12 h, 10 µM, compound concentration 10 uM, replicate 2"}, "[5]": {"settings": "24 h, 1 µM, compound concentration 1 uM, replicate 1"}, "[6]": {"settings": "24 h, 1 µM, compound concentration 1 uM, replicate 2"}, "[7]": {"settings": "24 h, 10 µM, compound concentration 10 uM, replicate 1"}, "[8]": {"settings": "24 h, 10 µM, compound concentration 10 uM, replicate 2"}}}
{"smiles": "NC(=O)c1cccc(-c2cc(Nc3ccc(OC(F)(F)F)cc3)ncn2)c1", "values": [{"measurement": "Population Apoptotic (%)", "setting": "[1]", "value": 27, "unit": "%"}, {"measurement": "Population Fragmented Nuclei (%)", "setting": "[1]", "value": 5, "unit": "%"}, {"measurement": "Population Healthy Nuclei (%)", "setting": "[1]", "value": 89, "unit": "%"}, {"measurement": "Population Hoechst High Intensity Objects (%)", "setting": "[1]", "value": 1, "unit": "%"}, {"measurement": "Population Membrane Permeable-Phenotype (%)", "setting": "[1]", "value": 8, "unit": "%"}, {"measurement": "Population Mitochondria Different-Phenotype (%)", "setting": "[1]", "value": 24, "unit": "%"}, {"measurement": "Population Mitotic Cells (%)", "setting": "[1]", "value": 72, "unit": "%"}, {"measurement": "Population Normal (%)", "setting": "[1]", "value": 98, "unit": "%"}, {"measurement": "Population Pyknosed Nuclei (%)", "setting": "[1]", "value": 5, "unit": "%"}, {"measurement": "Population Tubulin-Different-Phenotype (%)", "setting": "[1]", "value": 25, "unit": "%"}, {"measurement": "Total Cell Count", "setting": "[1]", "value": 640}, {"measurement": "Population Apoptotic (%)", "setting": "[2]", "value": 0, "unit": "%"}, {"measurement": "Population Fragmented Nuclei (%)", "setting": "[2]", "value": 16, "unit": "%"}, {"measurement": "Population Healthy Nuclei (%)", "setting": "[2]", "value": 81, "unit": "%"}, {"measurement": "Population Hoechst High Intensity Objects (%)", "setting": "[2]", "value": 16, "unit": "%"}, {"measurement": "Population Membrane Permeable-Phenotype (%)", "setting": "[2]", "value": 13, "unit": "%"}, {"measurement": "Population Mitochondria Different-Phenotype (%)", "setting": "[2]", "value": 36, "unit": "%"}, {"measurement": "Population Mitotic Cells (%)", "setting": "[2]", "value": 100, "unit": "%"}, {"measurement": "Population Normal (%)", "setting": "[2]", "value": 84, "unit": "%"}, {"measurement": "Population Pyknosed Nuclei (%)", "setting": "[2]", "value": 1, "unit": "%"}, {"measurement": "Population Tubulin-Different-Phenotype (%)", "setting": "[2]", "value": 29, "unit": "%"}, {"measurement": "Total Cell Count", "setting": "[2]", "value": 738}, {"measurement": "Population Apoptotic (%)", "setting": "[3]", "value": 56, "unit": "%"}, {"measurement": "Population Fragmented Nuclei (%)", "setting": "[3]", "value": 5, "unit": "%"}, {"measurement": "Population Healthy Nuclei (%)", "setting": "[3]", "value": 86, "unit": "%"}, {"measurement": "Population Hoechst High Intensity Objects (%)", "setting": "[3]", "value": 3, "unit": "%"}, {"measurement": "Population Membrane Permeable-Phenotype (%)", "setting": "[3]", "value": 7, "unit": "%"}, {"measurement": "Population Mitochondria Different-Phenotype (%)", "setting": "[3]", "value": 26, "unit": "%"}, {"measurement": "Population Mitotic Cells (%)", "setting": "[3]", "value": 43, "unit": "%"}, {"measurement": "Population Normal (%)", "setting": "[3]", "value": 96, "unit": "%"}, {"measurement": "Population Tubulin-Different-Phenotype (%)", "setting": "[3]", "value": 16, "unit": "%"}, {"measurement": "Total Cell Count", "setting": "[3]", "value": 201}, {"measurement": "Population Apoptotic (%)", "setting": "[4]", "value": 45, "unit": "%"}, {"measurement": "Population Fragmented Nuclei (%)", "setting": "[4]", "value": 4, "unit": "%"}, {"measurement": "Population Healthy Nuclei (%)", "setting": "[4]", "value": 87, "unit": "%"}, {"measurement": "Population Hoechst High Intensity Objects (%)", "setting": "[4]", "value": 9, "unit": "%"}, {"measurement": "Population Membrane Permeable-Phenotype (%)", "setting": "[4]", "value": 12, "unit": "%"}, {"measurement": "Population Mitochondria Different-Phenotype (%)", "setting": "[4]", "value": 24, "unit": "%"}, {"measurement": "Population Mitotic Cells (%)", "setting": "[4]", "value": 54, "unit": "%"}, {"measurement": "Population Normal (%)", "setting": "[4]", "value": 90, "unit": "%"}, {"measurement": "Population Pyknosed Nuclei (%)", "setting": "[4]", "value": 8, "unit": "%"}, {"measurement": "Population Tubulin-Different-Phenotype (%)", "setting": "[4]", "value": 13, "unit": "%"}, {"measurement": "Total Cell Count", "setting": "[4]", "value": 125}, {"measurement": "Population Apoptotic (%)", "setting": "[5]", "value": 27, "unit": "%"}, {"measurement": "Population Fragmented Nuclei (%)", "setting": "[5]", "value": 2, "unit": "%"}, {"measurement": "Population Healthy Nuclei (%)", "setting": "[5]", "value": 93, "unit": "%"}, {"measurement": "Population Hoechst High Intensity Objects (%)", "setting": "[5]", "value": 0, "unit": "%"}, {"measurement": "Population Membrane Permeable-Phenotype (%)", "setting": "[5]", "value": 3, "unit": "%"}, {"measurement": "Population Mitochondria Different-Phenotype (%)", "setting": "[5]", "value": 23, "unit": "%"}, {"measurement": "Population Mitotic Cells (%)", "setting": "[5]", "value": 72, "unit": "%"}, {"measurement": "Population Normal (%)", "setting": "[5]", "value": 99, "unit": "%"}, {"measurement": "Population Tubulin-Different-Phenotype (%)", "setting": "[5]", "value": 31, "unit": "%"}, {"measurement": "Total Cell Count", "setting": "[5]", "value": 576}, {"measurement": "Population Apoptotic (%)", "setting": "[6]", "value": 20, "unit": "%"}, {"measurement": "Population Fragmented Nuclei (%)", "setting": "[6]", "value": 8, "unit": "%"}, {"measurement": "Population Healthy Nuclei (%)", "setting": "[6]", "value": 87, "unit": "%"}, {"measurement": "Population Hoechst High Intensity Objects (%)", "setting": "[6]", "value": 6, "unit": "%"}, {"measurement": "Population Membrane Permeable-Phenotype (%)", "setting": "[6]", "value": 14, "unit": "%"}, {"measurement": "Population Mitochondria Different-Phenotype (%)", "setting": "[6]", "value": 42, "unit": "%"}, {"measurement": "Population Mitotic Cells (%)", "setting": "[6]", "value": 80, "unit": "%"}, {"measurement": "Population Normal (%)", "setting": "[6]", "value": 93, "unit": "%"}, {"measurement": "Population Pyknosed Nuclei (%)", "setting": "[6]", "value": 3, "unit": "%"}, {"measurement": "Population Tubulin-Different-Phenotype (%)", "setting": "[6]", "value": 44, "unit": "%"}, {"measurement": "Total Cell Count", "setting": "[6]", "value": 747}, {"measurement": "Population Apoptotic (%)", "setting": "[7]", "value": 16, "unit": "%"}, {"measurement": "Population Fragmented Nuclei (%)", "setting": "[7]", "value": 6, "unit": "%"}, {"measurement": "Population Healthy Nuclei (%)", "setting": "[7]", "value": 90, "unit": "%"}, {"measurement": "Population Hoechst High Intensity Objects (%)", "setting": "[7]", "value": 0, "unit": "%"}, {"measurement": "Population Membrane Permeable-Phenotype (%)", "setting": "[7]", "value": 5, "unit": "%"}, {"measurement": "Population Mitochondria Different-Phenotype (%)", "setting": "[7]", "value": 19, "unit": "%"}, {"measurement": "Population Mitotic Cells (%)", "setting": "[7]", "value": 83, "unit": "%"}, {"measurement": "Population Normal (%)", "setting": "[7]", "value": 99, "unit": "%"}, {"measurement": "Population Pyknosed Nuclei (%)", "setting": "[7]", "value": 4, "unit": "%"}, {"measurement": "Population Tubulin-Different-Phenotype (%)", "setting": "[7]", "value": 20, "unit": "%"}, {"measurement": "Total Cell Count", "setting": "[7]", "value": 281}, {"measurement": "Population Apoptotic (%)", "setting": "[8]", "value": 14, "unit": "%"}, {"measurement": "Population Fragmented Nuclei (%)", "setting": "[8]", "value": 4, "unit": "%"}, {"measurement": "Population Healthy Nuclei (%)", "setting": "[8]", "value": 88, "unit": "%"}, {"measurement": "Population Hoechst High Intensity Objects (%)", "setting": "[8]", "value": 7, "unit": "%"}, {"measurement": "Population Membrane Permeable-Phenotype (%)", "setting": "[8]", "value": 8, "unit": "%"}, {"measurement": "Population Mitochondria Different-Phenotype (%)", "setting": "[8]", "value": 25, "unit": "%"}, {"measurement": "Population Mitotic Cells (%)", "setting": "[8]", "value": 85, "unit": "%"}, {"measurement": "Population Normal (%)", "setting": "[8]", "value": 92, "unit": "%"}, {"measurement": "Population Pyknosed Nuclei (%)", "setting": "[8]", "value": 7, "unit": "%"}, {"measurement": "Population Tubulin-Different-Phenotype (%)", "setting": "[8]", "value": 19, "unit": "%"}, {"measurement": "Total Cell Count", "setting": "[8]", "value": 145}]}
